PABP polyA inh – PABP-poly(A) binding inhibition. PABP-poly(A) RNA binding, fluorescence polarization. inhibition, % at 35 µM. 290,000 tested, 1% active. AID 2014;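 note: calls also rest on retests at 20 µM and on dose response follow-up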
NS3 helicase inh – HCV NS3 helicase inhibition; 290,000 tested, 0.56% active; NS3 helicase DNA unwinding, Cy5 molecular beacon fluorescence; AID 1800; inhibition, % at 10.9 µM;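 active = inhibition above the mean of all tested compounds plus 3 SD, set per campaign, cut at about 35% in these data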;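 note: 0% = DMSO wells and 100% = thioflavine S control wells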
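Test system: hepatitis C virus NS3 helicase domain fragment enzyme. Also added: annealed dual-labelled DNA beacon duplex, ATP-started. Timing: 60 min unwinding reaction at 25 °C after ATP addition. Technique: Cy5 fluorescence. Measure: % inhibition of unwinding.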
ZTA counter – blocks Epstein-Barr virus ZTA, an EBNA-1 counter-screen; P03206; ZTA-DNA binding, fluorescence polarization; inhibition, % at 11 µM; 320,000 tested, 0.15% active; in the data active = inhibition above about 33%
MLLE-PAM2 inh – blocks PAM2 peptide binding to the PABP1 MLLE domain; P11940; GST-MLLE / FITC-PAM2 fluorescence polarization; inhibition, % at 20 µM; 360,000 tested, 0.36% active; in the data active = inhibition above about 35%, passing the limit was not always enough;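 note: plate controls were DMSO wells with GST-MLLE for no effect and wells lacking GST-MLLE protein for full effect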
eIF4H inh – inhibitors of RNA binding by human eIF4H. 290,000 tested, 0.94% active. inhibition, % at 35 µM. AID 2012. eIF4H fluorescence polarization binding assay;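 note: calls also rest on retests at 20 µM and on dose response follow-up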
EBNA-1 inhibitor – blocks EBNA-1 binding to DNA | EBNA-1 DNA binding, fluorescence polarization | inhibition, % at 14.8 µM | 300,000 tested, 0.34% active | AID 1950; in the data active = inhibition above about 28%
NS3 hel confirm – HCV NS3 helicase inhibition, confirmation assay. AID 1943. 1,600 tested, 31% active. inhibition, % at 10.9 µM. NS3 helicase DNA unwinding, Cy5 molecular beacon fluorescence. shares compounds with NS3 helicase inh;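 active = inhibition above the mean of all tested compounds plus 3 SD, cutoff set per campaign, cut at about 36% in these data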
FID counter trip – displaces DNA intercalator in HCV helicase counter-screen; shares compounds with NS3 helicase inh; DNA fluorescent intercalator displacement, fluorescence; inhibition, % at 7.9 µM; 1,600 tested, 4% active; in the data active = inhibition above about 37%;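 note: 0% = vehicle and 100% = reference compound; higher means more displacement of ethidium bromide from the DNA hairpin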
Numbers without * were called inactive; ? = inconclusive; . = no result shown. Only some compounds are listed: those with a hit (about 2.1% of all), similar ones and a draw of the others. Unless noted, the rule behind the calls is not given here.

SMILES	PABP polyA inh	NS3 helicase inh	ZTA counter	MLLE-PAM2 inh	eIF4H inh	EBNA-1 inhibitor	NS3 hel confirm	FID counter trip
CC1CCCC(C)N1C(=O)COC(=O)CSc1ccc([N+](=O)[O-])cc1 (configuration not stated)	.	.	.	21	.	.	.	.
C/C(=N\NC(=O)c1cc(O)ccc1O)c1cccc(NC(=O)c2ccc(Cl)cc2)c1	87*	40*	0	12	90*	4	-17	11
O=C(N/N=C/c1ccco1)c1cccc(NC(=O)c2cccc(Cl)c2)c1	0	0	2	-12	-12	6	.	.
CCOc1ccc(Cc2nnc(SCC(=O)c3ccc(OC)cc3)o2)cc1	-2	-11	-14	-51	6	-7	.	.
Cc1cc(=O)oc(C)c1C(=O)NNC(=O)C1(C)CC1Br (configuration not stated)	8	-11	23	-1	-16	-6	.	.
O=C(N/N=C/c1ccc(Cl)c([N+](=O)[O-])c1)c1cc(-c2ccccc2)nc2ccccc12	4	-3	12	-11	-11	15	.	.
Cc1nn(Cc2ccccc2)c(Cl)c1/C=C/C(=O)OCC(=O)N(C)C1CCS(=O)(=O)C1 (configuration not stated)	9	46*	-3	-32	4	4	-12	-20
O=C(Nc1cccc2nsnc12)c1ccc(-c2cccc(Cl)c2)o1	18	40*	-2	-19	34	-2	-8	3
Cc1cc(C(=O)CSc2nnc(-c3ccco3)o2)c(C)n1CC1COc2ccccc2O1 (configuration not stated)	37	42*	.	-36	38	.	1	-41
O=[N+]([O-])c1c(C(Cl)Cl)nn(-c2ccccc2)c1N1CCOCC1	-1	58*	8	14	-8	13	-13	-12
CCOC(=O)c1ccc(N/C=C/C(=O)C(C)(C)C)cc1	1	2	-9	-15	5	4	.	.
CC(=O)c1ccccc1NC(=O)CN1C(=O)CS/C1=C\c1nc(-c2ccc(C)cc2)cs1	-4	37*	-13	-18	-11	-1	-3	-16
COc1ccc(N2CC(NC(=O)NCC(C)C)CC2=O)cc1 (configuration not stated)	-8	53*	-2	26	2	2	-8	-1
COc1cc(/C=C2\SC(=S)N(C(C(=O)O)c3ccccc3)C2=O)ccc1O (configuration not stated)	3	43*	2	-75	42	7	75*	-1
CC(C)Oc1ccc(C2CC(=O)N(c3ccc(N(C)C)cc3)C2=O)cc1 (configuration not stated)	-6	-6	7	13	5	-6	.	.
C=CCNc1nc(Cl)nc(Nc2cc(Cl)ccc2OC)n1	-8	-15	.	12	-12	.	.	.
COc1ccc(CO/N=C/c2c(C)[nH]c(=O)[nH]c2=O)cc1	4	6	8	10	2	-4	.	.
Cc1ccc(-c2cc3c(n2-c2ccc(C(=O)O)cc2)CCCC3=O)cc1	-12	7	-6	7	-7	-6	.	.
Cc1ccc(-c2nc(CNC(=O)c3ccco3)cs2)cc1	-8	41*	0	-3	-2	2	-18	-10
COc1cc(/C=N/Nc2ccc(Cl)c(C(=O)O)c2)ccc1OCC(=O)N1C(C)CCCC1C (configuration not stated)	-6	45*	-1	-2	4	0	70*	-9
COc1ccc(NC(=S)N2CCC(NC(=O)c3ccc(F)cc3)CC2)cc1	-6	-16	-5	-102	-5	3	.	.
CC(C)C(=O)NNC(=O)c1csc(CS(=O)(=O)c2ccc(Cl)cc2)n1	-5	-6	-6	-5	1	-7	.	.
Cc1nc(Nc2ccc(S(N)(=O)=O)cc2)oc1C	-3	81*	2	1	-3	3	-13	1
CN(C(=O)CN1C(=O)S/C(=C\c2ccccc2Cl)C1=O)C1CCS(=O)(=O)C1 (configuration not stated)	-13	2	9	12	-18	6	.	.
O=S(=O)(NC1CCCCC1)c1ccc(Cl)s1	6	52*	6	1	-11	-12	0	6

Compound activity from PubChem BioAssay.
